# Experimental data as given in PubChem BioAssay AID685 (PCMD, 2007).
# The whole screen tested about 30,000 compounds, of which about 80 (0.3%) were called active.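 How the source made its calls: active means mutant and wild-type yeast strains alike exhibit over 30% growth inhibition; inconclusive means a strain exceeds 50% while the second remains under 30%; inactive means the rest.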 The sample as a whole holds a higher share of actives than the screen did.
# Test: S. cerevisiae growth inhibition, turbidity – wild-type and eIF2Bepsilon R284H mutant, A595, cytotoxicity control for eIF2B function restoration project, primary screen (AID 685);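 further: 0% = untreated cell controls and 100% = YPD media blanks without cells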
# Conditions: 16 h, stronger effect = higher value, screened at 25 µM (by protocol)
# Procedure, shortened: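 Incubation: 16 h growth with compound, 30 °C; Material: S. cerevisiae wild-type or eIF2Bepsilon-R284H mutant strain; Signal: turbidity measured as absorbance at 595 nm; Medium: YPD yeast growth medium; Measure: growth inhibition (%) versus cell controls and blanks; Doses: 25 µM single dose.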
# [1] = S. cerevisiae eIF2Bepsilon-R284H mutant growth
Compound,growth inhibition [1],growth inhibition (S. cerevisiae wild-type growth)
CCCCOc1ccc(C(=O)NCc2ccncc2)cc1,18.6%,33.8% (inactive)
COc1cc(S(=O)(=O)N(Cc2cccs2)C2CC2)ccc1-n1cnnn1,-4.17%,13% (inactive)
O=C(Cn1cnc2ccccc2c1=O)NCC1COc2ccccc2O1 (stereo not given),10.9%,3.57% (inactive)
Cc1cc(=O)[nH]c(SCc2cccc(F)c2)n1,0%,10.8% (inactive)
O=C1CC(Sc2ncn[nH]2)C(=O)N1c1ccccc1 (stereo not given),56.8%,43.7% (active)
CS(=O)(=O)Nc1ccc(C(=O)N2CCCC2)cc1,11.6%,38.3% (inactive)
O=C(O)c1cc2ccccc2c(=O)s1,-9.52%,17.3% (inactive)
CC1=NN(/C(=N\c2nnc(C)s2)Nc2ccccc2)[C@H](c2ccc(C)cc2)S1,-6.45%,20.2% (inactive)
Cc1nnc(SCC(=O)NC(=O)NC2CCCC2)n1N,17.4%,24.3% (inactive)
Cc1ccc(N(CC(=O)Nc2cccc(N(C)S(C)(=O)=O)c2)S(C)(=O)=O)cc1,16.1%,8.21% (inactive)
Cc1[nH]n(-c2cccc(Cl)c2)c(=O)c1/C=N/n1c(C)nc2ccccc2c1=O,2.56%,21% (inactive)
Cn1c(N)c(C(=O)COC(=O)C23CC4CC(CC(C4)C2)C3)c(=O)n(C)c1=O,11.6%,6.55% (inactive)
Cn1c(Cn2nnc3ccccc32)nnc1SCC(=O)c1ccccc1F,16.2%,4.07% (inactive)
O=C(NCCCCCCNC(=O)NCc1ccco1)NCc1ccco1,24.3%,17.8% (inactive)
CC(C)CC(=O)Nc1cc(C(F)(F)F)ccc1N1CCOCC1,10.5%,18.6% (inactive)
CCSc1ccccc1C(=O)NCc1ccc(OC)cc1,10.3%,2.69% (inactive)
OC(CNCC1CCCO1)Cn1c2ccc(Br)cc2c2cc(Br)ccc21 (stereo not given),100%,86.7% (active)
CCNC(=O)c1sccc1-n1cccc1,12.9%,8.21% (inactive)
Cc1ccc(OCCCC(=O)Nc2ccc(N3CCOCC3)cc2)cc1,-14.3%,12.7% (inactive)
O=C(c1cccc(F)c1)N1CCC(O)(c2cccnc2)CC1,-27.3%,1.72% (inactive)
CN1CCN(C(=O)Cn2c(C(F)(F)F)nc3ccccc32)CC1,25%,9.62% (inactive)
O=c1c2ccccc2nc2n1C1(CCCCC1)Cc1ccccc1-2,2.94%,5.38% (inactive)
Cc1ccc(S(=O)(=O)NC(=O)COc2ccccc2C)cc1,10.5%,6.06% (inactive)
Cc1ccc(S(=O)(=O)N2CCN(S(=O)(=O)N3CCOCC3)CC2)cc1,-11.9%,10.3% (inactive)
CCC1CCCCN1CCCNC(=O)C1CCC(Cn2c(=O)[nH]c3ccccc3c2=O)CC1 (stereo not given),15.6%,10% (inactive)
